PREPL inhibitor: PREPL enzyme inhibitors, primary screen, biochemical, fluorescence polarization. Prolyl endopeptidase-like (Homo sapiens), Q4J6C6. recombinant PREPL, fluorescence polarization activity-based probe. inhibition, % at 5.96 µM. 320,000 tested, 0.68% active. AID 2751, 2010; in the data active means inhibition above about 43%;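 further: 0% = enzyme with DMSO and 100% = wells lacking enzyme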
Target sequence (Q4J6C6 whole entry, looked up): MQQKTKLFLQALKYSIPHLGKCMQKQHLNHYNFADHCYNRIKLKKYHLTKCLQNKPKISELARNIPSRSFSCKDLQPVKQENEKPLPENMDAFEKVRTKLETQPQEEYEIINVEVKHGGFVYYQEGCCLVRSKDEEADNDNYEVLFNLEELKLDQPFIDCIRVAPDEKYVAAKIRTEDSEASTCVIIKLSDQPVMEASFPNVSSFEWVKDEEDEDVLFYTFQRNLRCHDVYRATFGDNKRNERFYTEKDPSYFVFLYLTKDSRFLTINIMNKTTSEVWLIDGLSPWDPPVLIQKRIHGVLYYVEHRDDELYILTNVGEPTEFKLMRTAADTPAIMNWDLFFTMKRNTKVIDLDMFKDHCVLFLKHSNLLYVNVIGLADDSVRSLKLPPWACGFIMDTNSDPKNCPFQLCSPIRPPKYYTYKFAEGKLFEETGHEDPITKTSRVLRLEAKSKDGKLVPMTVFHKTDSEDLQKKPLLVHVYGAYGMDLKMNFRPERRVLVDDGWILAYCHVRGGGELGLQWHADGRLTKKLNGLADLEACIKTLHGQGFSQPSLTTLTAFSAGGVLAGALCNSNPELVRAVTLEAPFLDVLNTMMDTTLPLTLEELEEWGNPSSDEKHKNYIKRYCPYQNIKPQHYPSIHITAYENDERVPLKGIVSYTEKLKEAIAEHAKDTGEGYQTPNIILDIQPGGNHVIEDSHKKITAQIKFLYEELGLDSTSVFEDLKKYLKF
NR3A LBD binder: binders of NR3A ligand-binding domain, primary screen, biophysical, differential scanning fluorimetry, uHTS. Glutamate receptor ionotropic, NMDA 3A (GRIN3A) ligand-binding domain. NR3A LBD differential scanning fluorimetry, Tm shift; 0% = protein alone, 100% = glycine-bound protein. Tm shift relative to glycine control, % at 25 µM. 340,000 tested, 2.5% active. AID 1259313, 2017;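 active means melting temperature shift of at least 10% of the positive control shift, at one fixed dose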
CSC inhib: cancer stem cell viability inhibitors, primary screen, luminescence. cancer stem cell-like cells viability. inhibition, % at 7.5 µM. 300,000 tested, 1.1% active; in the data active means inhibition above about 75%; inconclusive means no clear call, values can overlap the other calls; tested in HMLE shEcad cells
CHOP inh: inhibitors of CHOP promoter induction, primary screen, cell-based, unfolded protein response, luciferase reporter. CHO-K1 CHOP-promoter luciferase, tunicamycin-induced, 15-18 h. inhibition, % at 10 µM. 220,000 tested, 3.8% active;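 active means compounds that reduced the stress-induced luciferase reporter signal by more than about 70% of percent inhibition, limit read from the data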;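 further: 0% = tunicamycin plus vehicle and 100% = wells without tunicamycin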
T cruzi inh: inhibitors of intracellular T. cruzi growth, primary screen, luminescence, NIH3T3 host cells. T. cruzi beta-gal in NIH3T3, 90 h. inhibition, % (test concentration not listed). 300,000 tested, 1.4% active;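 active means mean inhibition across valid replicates above about 55%, limit read from the data; inconclusive means mean below that limit but half or more replicates reach it; inactive means mean below it, under half of replicates reach it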;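 further: signal also drops with host cell toxicity which is not excluded here; 0% = plate median of DMSO wells and 100% = zero luminescence signal; higher percent means less beta-gal luminescence so fewer parasites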
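System: Mouse NIH/3T3 fibroblasts infected with β-gal-expressing T. cruzi Tulahuen C4 | Quantity: NIH/3T3 cells, 5,000 per well | Reagent: 5000 reporter trypomastigotes per well | Dosing: Compound pinned at 50 nL/well, DMSO | Schedule: 3 h host attachment, then at least 90 h co-culture | Detection: GalScreen luminescence, 60 min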
Beta cell apopt: inhibitors of cytokine-induced beta cell apoptosis, primary screen, luminescence. INS-1E cytokine-induced death, ATP luminescence, 48 h; percent of positive-control rescue, neutral wells zero. protection from apoptosis, % (test concentration not listed). 300,000 tested, 0.8% active. AID 435005, 2010;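 active means Every replicate reaches about 75%, or at least half do and their mean reaches it too, limit read from the data; inconclusive means At least half of replicates reach the limit but their mean does not; inactive means Under half of replicates reach the limit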;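 further: 0% = cytokine-treated negative control wells and 100% = positive control rescue; higher means more ATP so stronger rescue from cytokine killing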
The depositor's hits bear a star. Compounds with a hit are over-represented: about 6.7% of the library has one in this group of screens.

For CC(C)NS(=O)(=O)c1ccc(OCC(=O)N2CCc3ccccc3C2)cc1 the results were PREPL inhibitor -3, NR3A LBD binder 0, CSC inhib 4, CHOP inh 74*, T cruzi inh -3 and Beta cell apopt 1.
For O=C(Nc1nc(-c2ccccn2)cs1)c1ccc(Cl)s1 the results were PREPL inhibitor 9, NR3A LBD binder 19*, CSC inhib 80*, T cruzi inh 58* and Beta cell apopt 92*.
Screening NC(=O)CC(NC(=O)Cc1cccc2ccccc12)c1ccc(N2CCCCCCC2)c([N+](=O)[O-])c1 (stereo unspecified) returned PREPL inhibitor 2, NR3A LBD binder -10, CSC inhib 31, T cruzi inh 22 and Beta cell apopt 0.
CC1CCCCN1C(=O)COC(=O)C1CCN(S(=O)(=O)c2ccc(Cl)c(C(F)(F)F)c2)CC1 (stereo unspecified) was read as PREPL inhibitor 1, NR3A LBD binder 21*, CSC inhib 2, T cruzi inh 3 and Beta cell apopt -5.
`Cn1cc(Cl)c(C(=O)Nc2nc3ccccc3s2)n1` gave PREPL inhibitor -2, NR3A LBD binder 1, CSC inhib -3, CHOP inh 15, T cruzi inh 33 and Beta cell apopt 8.
Screening COc1cc(OC)c(C=O)c(OC(=O)N2CCOCC2)c1 returned PREPL inhibitor -9, NR3A LBD binder 1, CSC inhib 128*, T cruzi inh -3 and Beta cell apopt -12.
Screening O=C(COC(=O)c1ccc2c(c1)C(=O)N(c1cccc3ncccc13)C2=O)c1ccc(Cl)cc1 returned PREPL inhibitor -4, NR3A LBD binder 1, CHOP inh 87*, T cruzi inh -3 and Beta cell apopt 2.
For CSC1=N/C(=C\c2c(F)cccc2Cl)C(=O)S1 the results were PREPL inhibitor 4, NR3A LBD binder 5, CSC inhib 4, CHOP inh 74* and T cruzi inh -8.
Screening CCOc1ccc(NC(=O)CN(C)C(=O)c2cc(-c3ccc(OC)cc3)nc3ccccc23)cc1OCC returned PREPL inhibitor -3, NR3A LBD binder 6, CSC inhib -8, T cruzi inh 12 and Beta cell apopt 5.
O=C1c2ccccc2/C(=C\c2ccc3[nH]ccc3c2)N1c1ccccc1 was read as PREPL inhibitor 19, NR3A LBD binder -1 and Beta cell apopt -5.
For Oc1ccccc1-c1nnc(COc2ccc(Cl)cc2Cl)o1 the results were PREPL inhibitor 14, NR3A LBD binder 1, CSC inhib 21, CHOP inh 73*, T cruzi inh 0 and Beta cell apopt 0.
COc1ccc(C2(c3ccc(OC)cc3)NC(=O)N(CC(=O)N3CCOCC3)C2=O)cc1 was read as PREPL inhibitor 12, NR3A LBD binder -2 and Beta cell apopt -10.
Screening Cc1cc(C)n(-c2ccc(C(=O)Nc3cccc([N+](=O)[O-])c3)cc2)n1 returned PREPL inhibitor 21, NR3A LBD binder 19*, CSC inhib 9, CHOP inh -16 and T cruzi inh -6.
Screening Cc1ccc(C2(C)NC(=O)N(CC(=O)c3ccc4c(c3)OCCO4)C2=O)cc1 (stereo unspecified) returned PREPL inhibitor -3, NR3A LBD binder -2, CSC inhib -8 and Beta cell apopt -3.
CC1(C)Cc2nc(NC3CCCCC3)c(C#N)cc2CO1 was read as PREPL inhibitor 5, NR3A LBD binder 0, CSC inhib -14, CHOP inh 29, T cruzi inh 2 and Beta cell apopt -2.
For O=C(N/N=C/c1ccc(O)cc1)c1ccc(NC(=O)c2ccccc2Br)cc1 the results were PREPL inhibitor 9, NR3A LBD binder 18*, CSC inhib -4, CHOP inh -20, T cruzi inh -2 and Beta cell apopt 2.
Screening O=C(Nc1ccc(Oc2ncnc3cc(Cl)ccc23)nc1)Nc1cccc(C(F)(F)F)c1 returned PREPL inhibitor 2, NR3A LBD binder 98*, CSC inhib -5, CHOP inh 17, T cruzi inh 5 and Beta cell apopt -1.
O=C(Nc1ccccc1Cl)Nc1cccnc1Cl was read as PREPL inhibitor -2, NR3A LBD binder 19*, CSC inhib -1, CHOP inh 7, T cruzi inh -3 and Beta cell apopt 1.
Screening NC(=O)CC(NC(=O)Cc1ccc(Br)cc1)c1ccc(N2CCC(Br)CC2)c([N+](=O)[O-])c1 (stereo unspecified) returned PREPL inhibitor 13, NR3A LBD binder -5, CSC inhib 14, CHOP inh 87*, T cruzi inh 7 and Beta cell apopt -1.
Screening C=CCN=C1S/C(=C\N(C)C)C(=O)N1S(=O)(=O)c1ccc(C)cc1 returned PREPL inhibitor 24, NR3A LBD binder 12*, CSC inhib 11 and Beta cell apopt 6.
Screening Cn1c(CC(=O)Nc2ccccc2)c(Sc2ccccc2)c2ccccc21 returned PREPL inhibitor 13, NR3A LBD binder 4, CSC inhib -6, CHOP inh 48, T cruzi inh 29 and Beta cell apopt -3.
N=c1n(CC(=O)c2ccc([N+](=O)[O-])cc2)c2ccccc2n1Cc1ccccc1Cl was read as PREPL inhibitor 4, NR3A LBD binder -4, CSC inhib 7, CHOP inh 35 and Beta cell apopt 2.
Screening O=C(CCC1CCCN(Cc2ccc3c(c2)CCO3)C1)NCc1ccc(F)c(F)c1 (stereo unspecified) returned PREPL inhibitor 11, NR3A LBD binder -1, CSC inhib -2, CHOP inh 6, T cruzi inh 63* and Beta cell apopt 4.
For COc1cc(/C=C/C(=O)OCC(=O)N2c3ccccc3NC(=O)C2(C)C)cc(OC)c1OC the results were PREPL inhibitor 4, NR3A LBD binder -4 and Beta cell apopt 4.

Screens as filed in PubChem BioAssay.
